Source: PMC3372611 (Biochemical Pharmacology, 2012)
Where a chain is given by its changes, count along the chain named. Where “and” joins values, the source holds several entries; their conditions need not be identical. Identical values can stand only once.

Assays:
WT PMAT = molecular target: T1, WT PMAT (Homo sapiens, UniProt Q7RTT9); experiment: Inhibition of [3H]MPP+ uptake in WT PMAT-transfected MDCK cells; assay type: cell-based
T1 sequence (Q7RTT9 1-530): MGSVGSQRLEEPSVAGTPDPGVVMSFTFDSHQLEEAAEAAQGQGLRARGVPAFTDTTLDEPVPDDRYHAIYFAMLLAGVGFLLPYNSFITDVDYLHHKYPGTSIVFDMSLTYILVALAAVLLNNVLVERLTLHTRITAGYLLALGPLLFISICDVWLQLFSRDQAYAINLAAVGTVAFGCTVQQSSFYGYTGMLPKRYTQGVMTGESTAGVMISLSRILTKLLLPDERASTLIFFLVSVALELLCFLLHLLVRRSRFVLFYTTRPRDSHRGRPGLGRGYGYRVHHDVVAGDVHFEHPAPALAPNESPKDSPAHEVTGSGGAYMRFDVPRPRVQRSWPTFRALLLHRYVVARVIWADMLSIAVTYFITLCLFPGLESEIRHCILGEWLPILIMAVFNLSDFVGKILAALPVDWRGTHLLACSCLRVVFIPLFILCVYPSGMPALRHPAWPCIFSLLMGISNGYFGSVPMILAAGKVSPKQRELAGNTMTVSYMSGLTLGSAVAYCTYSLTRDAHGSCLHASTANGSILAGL
Outline: (§1)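 Stably transfected MDCK cells (YFP-tagged WT or I89M human PMAT) at confluence were exposed 1 min at 37°C in KRH buffer (pH 7.4) to [3H]MPP+ (1 μM) with or without test compound at various concentrations. Cells were washed in ice-cold KRH, counted by scintillation, and normalized to protein. IC50 came from fitting total uptake to a Hill-type equation with residual baseline. Wells in triplicate; three independent experiments on different passages; mean ± S.D.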

PMAT I89M mutant [1] = molecular target: T2, PMAT I89M mutant (Homo sapiens, UniProt Q7RTT9, I89M); experiment: Inhibition of [3H]MPP+ uptake in I89M-transfected MDCK cells; assay type: cell-based
T2 sequence (Q7RTT9 1-530 I89M): T1 sequence (Q7RTT9 1-530) with I89M
Outline: as §1

PMAT I89M mutant [2] = molecular target: T2, PMAT I89M mutant; experiment: Concentration-dependent [3H]MPP+ uptake; assay type: cell-based; details: MPP+ as substrate
Outline: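 MDCK cells stably expressing YFP-tagged WT or I89M human PMAT (G418-selected, FACS-sorted) were grown 2–3 days to ~90–100% confluence. Cells were preincubated 15 min in KRH buffer (pH 7.4) at 37°C, then given various [3H]MPP+ concentrations for 1 min at 37°C. Uptake was read by scintillation and normalized to protein. Vector-cell uptake was subtracted, and Km and Vmax came from Michaelis-Menten nonlinear least-squares fits. Wells in triplicate; n=3 passages.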

ENT1 = details: mammalian ENT1 proteins; cited from earlier work
ENT2 = ENT2 transporters; cited from earlier work

## COc1cc(C(=O)OCCCN2CCCN(CCCOC(=O)c3cc(OC)c(OC)c(OC)c3)CC2)cc(OC)c1OC [Dilazep, dilazep]
WT PMAT
  IC50: 16.6 ± 2.1 µM
PMAT I89M mutant [1]
  IC50: 6.6 ± 0.5 µM
PMAT I89M mutant [1]; inhibition of MPP+ uptake
  Increase in transporter sensitivity to inhibition, I89M vs WT PMAT: 2.5 fold and ~ 2.5 fold

## OCCN(CCO)c1nc(N2CCCCC2)c2nc(N(CCO)CCO)nc(N3CCCCC3)c2n1 [Dipyridamole, dipyridamole]
PMAT I89M mutant [1]
  IC50: 4.6 ± 1.8 µM
PMAT I89M mutant [1]; inhibition of MPP+ uptake
  Change in inhibition, I89M vs WT PMAT (in words): no significant changes

## C[n+]1ccc(-c2ccccc2)cc1 [MPP^+, 1-methyl-4-phenylpyridinium]
PMAT I89M mutant [2]
  Decrease in maximal transport velocity (Vmax), I89M vs WT PMAT: 2.7 fold and ~ 2.7 fold
  Decrease in transport efficiency (Vmax/Km), I89M vs WT PMAT: 3.7 fold

## O=[N+]([O-])c1ccc(CSc2ncnc3c2ncn3[C@@H]2O[C@H](CO)[C@@H](O)[C@H]2O)cc1 [NBMPR, nitrobenzylmercaptopurine riboside]
ENT1
  Kd: 0.001 to 0.01 µM
PMAT I89M mutant [1]; inhibition of MPP+ uptake
  Change in inhibition, I89M vs WT PMAT (in words): no significant changes
ENT2
  Concentration at which the transporter becomes sensitive: > 10 µM
